# Experimental data reported in PubChem BioAssay AID504495 (The Scripps Research Institute Molecular Screening Center, 2011).
# Biological target: Platelet-activating factor acetylhydrolase 2, cytoplasmic (Mus musculus) (UniProt Q8VDG7)
# Assay: in situ blockade of mouse PAFAH2 activity – cell-based, gel-based competitive ABPP, fluorescence, powder samples, late-stage follow-up (AID 504495)
# Settings: BW5147 murine T cells, FP-Rh, 4 h, at 0.03 µM, active compounds read high
# In short: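 Material: murine BW5147 T cells; Amount: soluble lysate protein at 1 mg/mL for probe labeling; Reagent: FP-Rh probe 2 µM; Signal: SDS-PAGE in-gel fluorescence; Benchmarks: high control DMSO-only treated cells, low control gel background; Times: cells 4 h 37 °C, probe 30 min 25 °C; Measure: % inhibition versus DMSO-treated cells.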
# Sequence of Platelet-activating factor acetylhydrolase 2, cytoplasmic (Mus musculus) (Q8VDG7 whole entry, looked up): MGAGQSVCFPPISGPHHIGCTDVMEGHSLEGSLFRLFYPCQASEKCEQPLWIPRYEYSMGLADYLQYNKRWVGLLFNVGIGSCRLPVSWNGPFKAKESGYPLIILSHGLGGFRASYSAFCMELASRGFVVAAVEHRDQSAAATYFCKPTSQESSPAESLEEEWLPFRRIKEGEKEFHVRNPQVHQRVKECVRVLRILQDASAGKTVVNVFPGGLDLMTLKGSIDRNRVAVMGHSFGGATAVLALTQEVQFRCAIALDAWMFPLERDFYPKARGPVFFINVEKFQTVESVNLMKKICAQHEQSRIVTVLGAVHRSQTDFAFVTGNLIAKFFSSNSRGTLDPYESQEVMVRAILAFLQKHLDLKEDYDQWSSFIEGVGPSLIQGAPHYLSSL
smiles,measurement,value
O=C(N1CCCC1)n1ncc(-c2ccc(-c3ccccc3)cc2)n1,inhibition,100%
